For data set [1] the following is noted: may be caused by the ligand (picolinate); cited from earlier work.
For data set [2] the following is noted: cited from earlier work.
The nature of the next data set: Bioavailability analysis. It counts as in vivo, Sprague-Dawley rat. Conditions: for absolute bioavailability (FAB): AUCig × 100%/AUCiv; for relative bioavailability (FRB): oral, AUC chromium malate × 100%/AUC chromium picolinate. The gist of the method:
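AUCs came from compartment-model fits of serum Cr–time data in SD rats of each sex. Dosing was 20 μg Cr/kg bw by oral gavage or caudal-vein injection. Relative bioavailability = AUC of test compound ×100%/AUC of chromium picolinate, both oral. Absolute bioavailability = AUC intragastric ×100%/AUC IV.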

For data set [3] the following is noted: cited from earlier work. The source holds these as a separate data set.
The conditions of data set [4]: cited from earlier work. The source holds these as a separate data set.
Data set [5] is described as follows: Tissue distribution of Cr. The data set is classed as in vivo, Sprague-Dawley rat. The conditions noted are these: oral gavage; for level of Cr in brain / level of Cr in heart / level of Cr in kidney / level of Cr in liver / level of Cr in lung / level of Cr in spleen: at 12 h. The gist of the method:
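Male and female SD rats were dosed by oral gavage and killed under anhydrous diethyl ether anaesthesia at 0.25–48 h postdose. Heart, liver, spleen, lung, kidneys and brain were collected, wet-digested as for serum, and Cr measured by simultaneous ICP-OES. Results given per g tissue.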

The nature of data set [6]: Faeces distribution of Cr. The data set is classed as in vivo, Sprague-Dawley rat. Conditions: oral gavage, 20 μg Cr/kg bw; for feces concentration of Cr: at 5 h.
Data set [7] deals with rats with type 2 diabetes. The conditions noted are these: cited from earlier work.
Data set [8] in a line: Pharmacokinetics of serum Cr after oral gavage. The data set is classed as in vivo, Sprague-Dawley rat. Conditions: for serum concentration of Cr: at 1.5 h. The gist of the method:
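SD rats (180 ± 10 g, male and female, 10/group) received 20 μg Cr/kg bw either by gavage after a 12 h fast or via the caudal vein. Blood was drawn retro-orbitally into heparinized tubes at 0–72 h, over 21 time points. Serum (10,000 g, 10 min, 4°C) was wet-digested, 0.1 mL in nitric/perchloric acid (1:4, v/v), and Cr read by simultaneous ICP-OES. Compartment model chosen by AIC and F-test.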

A further data set concerns diabetic mice. The conditions noted are these: cited from earlier work.
For data set [9] the following is noted: intraperitoneal administration, ref 32 (Kirman et al.); cited from earlier work.
For data set [10] the following is noted: cited from earlier work. This is another data set of the same source.

On to `O=C([O-])c1ccccn1.O=C([O-])c1ccccn1.O=C([O-])c1ccccn1.[Cr+3]` [Chromium picolinate, chromium picolinate], for which, in data set [1], the “genotoxicity, cytotoxicity, and tumorigenesis” value is “had shown the genotoxicity, cytotoxicity, and tumorigenesis”.
For `O=C(O)CC(O)C(=O)O.O=C(O)CC(O)C(=O)O.O=C(O)CC(O)C(=O)O.[Cr].[Cr]` (stereo not drawn) [Chromium malate, chromium malate], the “toxicity in the acute toxicity study and subacute toxicity study” value in data set [2] is “nontoxic”. For the same molecule, in the data set “Bioavailability analysis” (female rats), the “absolute bioavailability (FAB)” value was 113.28% ± 1.72% and the “relative bioavailability (FRB)” value is recorded as 105.28% ± 1.62%. For the same molecule, in the data set “Bioavailability analysis” (male rats), the “absolute bioavailability (FAB)” value was 111.80% ± 1.81% and the “relative bioavailability (FRB)” value is listed as 115.73% ± 2.03%. Also, the “oxidative DNA damage” value in data set [3] was “no oxidative DNA damage”. Moreover, the “90-day repeated dose oral toxicity and reproductive toxicity” value in data set [4] is listed as “no remarkable influence”. Further, in data set [5] (female rats), the “level of Cr in brain” value came to 0.6 µg/g, the “level of Cr in heart” value came out at 0.50 µg/g, the “level of Cr in kidney” value was 0.78 µg/g and the “level of Cr in liver” value was found to be 0.60 µg/g. Also, in [5] (female rats), the “level of Cr in lung” value came out at 0.49 µg/g and the “level of Cr in spleen” value came out at 0.40 µg/g. In addition, the “tissue distribution of Cr in comparison with control (male and female) groups” value in data set [5] (male and female rats) is on record as “no notable change”. Moreover, in [5] (male rats), the “level of Cr in brain” value is 0.67 µg/g, the “level of Cr in heart” value was 0.52 µg/g, the “level of Cr in kidney” value was found to be 0.84 µg/g and the “level of Cr in liver” value came out at 0.61 µg/g. Also, in data set [5] (male rats), the “level of Cr in lung” value was found to be 0.52 µg/g and the “level of Cr in spleen” value turned out to be 0.40 µg/g. In data set [6] (female rats), the “feces concentration of Cr” value was determined as 0.47 ± 0.04 µg/g. Further, in data set [6] (male rats), the “feces concentration of Cr” value is 0.50 ± 0.06 µg/g. Besides, in data set [6] (same gender rats), the “feces concentration of Cr in comparison with chromium picolinate group” value is listed as “no notable change”. Besides, the “FBG level and insulin resistance” value in [7] is “could improve FBG level and insulin resistance”. Besides, the “Tmax of serum concentration of Cr” value in [8] (20 μg Cr/kg bw, sex not split) came to 1.5 h. The “serum concentration of Cr” value in [8] (female rats, 20 μg Cr/kg bw) was determined as 4760 ± 550 ng/mL. In data set [8] (male rats, 20 μg Cr/kg bw), the “serum concentration of Cr” value came out at 4630 ± 370 ng/mL. In addition, the “AUC0→∞ compared with chromium picolinate” value in data set [8] (male rats, P ≤ 0.05) is given as “higher”. Besides, the “MRT compared with chromium picolinate group” value in data set [8] (rats of the same sex, P < 0.05) was “significantly higher”. In the data set with diabetic mice, the blood glucose level entry is listed as “could improve blood glucose level”.
As for `[Cl][Cr]([Cl])[Cl]` [chromium trichloride], the “order of chromium level in mouse organs” value in data set [9] was “liver > kidney > pancreas > spleen > testes > lungs > heart > brain”.
Take `O=C([O-])c1cccnc1.O=C([O-])c1cccnc1.O=C([O-])c1cccnc1.[Cr+3]` [chromium nicotinate]: in [10], the solubility entry is given as “poor solubility”.

These data come from paper PMC6044135 (Indian Journal of Pharmacology, 2018).
